{"source": "paper PMC7201918", "about": "(The Journal of Experimental Medicine, 2020)", "key": {"synovial cell cultures": {"test_system": "synovial cell cultures", "settings": "exogenous IL-18, synovial cell cultures; ref Gracie et al., 1999; cited from earlier work"}, "IL-18": {"test_system": "IL-18", "settings": "cited from earlier work"}, "[1]": {"test_system": "BM monocytes from WT and CIS−/− mice", "assay": "Chemokine", "assay_type": "cell-based, mouse", "settings": "8 h after GM-CSF stimulation, n = 3 mice", "outline": "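Bone marrow monocytes from WT and CIS−/− mice were isolated by anti-CD115-biotin/anti-biotin microbead positive selection (>95% purity). They were stimulated with recombinant GM-CSF at 100 ng/ml for 8 h in RPMI 1640 with antibiotics and 10% heat-inactivated FCS. Ccl17 and Ccl22 mRNA was measured by real-time PCR, normalized to Gapdh. n = 3 mice, one experiment.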"}, "[2]": {"test_system": "CD131 (GM-CSFRβ) on BM neutrophils", "assay": "Flow-cytometric analysis of CD131", "assay_type": "cell-based, mouse", "settings": "CIS−/− compared with WT neutrophils from 50:50 chimeric mice; n = 4 mice", "outline": "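Surface CD131 was measured by flow cytometry on bone marrow neutrophils from WT:CIS−/− (50:50) chimeric mice. Cells were analysed naive (t0) and after stimulation with recombinant G-CSF or GM-CSF (100 ng/ml). n = 4 mice pooled from two independent experiments.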"}, "[3]": {"test_system": "WT and CIS−/− BM neutrophils", "assay": "RNASeq of BM neutrophils after GM-CSF stimulation", "assay_type": "cell-based, mouse", "settings": "GM-CSF 100 ng/ml", "outline": "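Neutrophils were FACS-sorted from WT and CIS−/− bone marrow (PI– CD3– CD19– CD115– CD11b+ Ly6G+; 99–100% purity). They were left unstimulated or stimulated with recombinant GM-CSF at 100 ng/ml for 4 h and 24 h. RNA libraries underwent single-end 75 bp sequencing on a NextSeq 500 (~20 million reads per sample), and reads were quality-checked with fastqc.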"}, "[4]": {"test_system": "BM neutrophils from WT and CIS−/− mice", "assay": "CXCL2 and CCL3 secretion by BM neutrophils", "assay_type": "cell-based, mouse", "settings": "CIS−/− vs WT neutrophils, GM-CSF for 24 h; n = 3 mice"}, "[5]": {"test_system": "human blood neutrophils and monocytes", "assay": "Immunoblotting of pSTAT5 and CIS in human blood neutrophils and monocytes", "assay_type": "cell-based", "settings": "GM-CSF stimulation", "outline": "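Blood neutrophils and monocytes from healthy human donors were treated with GM-CSF. pSTAT5, CIS and β-actin were immunoblotted from RIPA lysates (protease and phosphatase inhibitors, BCA-normalized) run on 4–12% Bis-Tris gels and detected by chemiluminescence. One experiment representative of three.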"}, "CCRL2 on BM neutrophils": {"test_system": "CCRL2 on BM neutrophils", "assay": "Flow-cytometric analysis of CCRL2 surface expression on BM neutrophils", "assay_type": "cell-based, mouse", "settings": "CIS−/− vs WT neutrophils; n = 3 mice"}, "CIS−/− BM neutrophils": {"test_system": "CIS−/− BM neutrophils", "assay": "Immunoblot of JAK-STAT/MAPK/Akt phosphorylation in WT or CIS−/− BM neutrophils", "assay_type": "cell-based, mouse", "outline": "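Ly6G-selected bone marrow neutrophils (≥95% pure) were primed with GM-CSF (100 ng/ml) for 3 h, washed, and held in cytokine-free medium for various times. Cells were lysed in RIPA buffer containing protease and phosphatase inhibitors, and loading was normalized by BCA assay. Lysates were separated on 4–12% Bis-Tris gels, transferred to PVDF, and detected by chemiluminescence. One of three independent experiments.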"}, "[6]": {"test_system": "BM monocytes from WT and CIS−/− mice", "assay": "Differentiation of BM monocytes into CD11c+ GM-Macs", "assay_type": "cell-based, mouse", "settings": "CIS-deficient relative to WT monocytes; n = 4 mice", "outline": "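Monocytes were purified from bone marrow by anti-CD115 magnetic positive selection (>95% purity). They were cultured with recombinant GM-CSF at 100 ng/ml in RPMI 1640 with antibiotics and 10% heat-inactivated FCS for the indicated times. The frequency of CD11c+ GM-Macs was determined by flow cytometry. n = 4 mice pooled from two independent experiments.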"}, "WT mouse BM neutrophils": {"test_system": "WT mouse BM neutrophils", "assay": "SOCS mRNA expression by real-time PCR in BM neutrophils", "assay_type": "cell-based", "settings": "purified mouse BM neutrophils, 100 ng/ml GM-CSF, later time points"}, "[7]": {"test_system": "WT or CIS−/− BM neutrophils", "assay_type": "cell-based, mouse", "settings": "for cleaved caspase-3 induction upon cytokine withdrawal: G-CSF: WT and CIS−/− neutrophils, GM-CSF: CIS−/− relative to WT; for Mcl-1 expression: WT and CIS−/− neutrophils, G-CSF or GM-CSF preconditioning", "outline": "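Purified bone marrow neutrophils were exposed to recombinant G-CSF or GM-CSF (100 ng/ml) for 3 h, then replenished with cytokine-free medium for the indicated times. RIPA lysates with protease and phosphatase inhibitors were BCA-normalized. They were resolved on 4–12% Bis-Tris gels, blotted to PVDF, and developed by HRP chemiluminescence.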"}, "[8]": {"test_system": "WT and CIS−/− BM eosinophils", "assay": "Generation of eosinophils from BM cells in IL-5", "assay_type": "cell-based, mouse", "settings": "IL-5 for 3 d, n = 3 mice"}, "eosinophils": {"test_system": "eosinophils", "settings": "ref Burnham et al., 2013; Matsumoto et al., 1997; Yoshimura et al., 1995; cited from earlier work"}, "[9]": {"test_system": "GM-CSF (Csf2fl/fl:R26CreERT2 mice)", "assay": "EAE with tamoxifen-induced GM-CSF deletion", "assay_type": "in vivo, mouse", "settings": "tamoxifen by oral gavage after EAE onset in Csf2fl/fl:R26CreERT2 mice; n = 12 mice"}}, "data": [{"molecule": "IL-18: IL-1 family member; exogenous IL-18", "values": [{"measurement": "secretion of GM-CSF (along with nitric oxide, TNF, and IFN-γ)", "setting": "synovial cell cultures", "value": "promote the secretion of GM-CSF"}, {"measurement": "effect on CIA, exogenous IL-18", "setting": "IL-18; ref Gracie et al., 1999", "value": "prime CIA"}]}, {"molecule": "GM-CSF: recombinant GM-CSF (100 ng/ml)", "values": [{"measurement": "chemokine production by monocytes", "setting": "[1]", "value": "produced higher levels of chemokines"}, {"measurement": "cell surface GM-CSFRβ expression after stimulation", "setting": "[2]", "value": "higher cell surface GM-CSFRβ expression"}, {"measurement": "gene expression change, 24 h", "setting": "[3]; CIS−/− neutrophils, 24 h", "value": "extensive transcriptional changes"}, {"measurement": "gene expression change, 4 h", "setting": "[3]; CIS−/− vs WT neutrophils, 4 h", "value": "little difference in gene expression"}, {"measurement": "CXCL2 and CCL3 secretion", "setting": "[4]", "value": "secreted higher levels of CXCL2 and CCL3 chemokines"}, {"measurement": "CIS induction and STAT5 phosphorylation", "setting": "[5]", "value": "CIS induction and STAT5 phosphorylation"}, {"measurement": "cell surface CCRL2 expression", "setting": "CCRL2 on BM neutrophils", "value": "enhanced cell surface CCRL2 expression"}, {"measurement": "STAT5 activation, later time points", "setting": "CIS−/− BM neutrophils; CIS−/− vs WT neutrophils, 100 ng/ml GM-CSF, 2 h after stimulation", "value": "prolonged expression of STAT5 activation at later time points"}, {"measurement": "JAK2-STAT5 activation after cytokine withdrawal", "setting": "CIS−/− BM neutrophils; GM-CSF-primed (3 h) then washed CIS−/− neutrophils", "value": "Extended JAK2-STAT5 activation"}, {"measurement": "STAT3 and Akt dephosphorylation after cytokine withdrawal", "setting": "CIS−/− BM neutrophils; GM-CSF-primed (3 h) then washed, WT vs CIS−/− neutrophils", "value": "kinetics of STAT3 and Akt dephosphorylation were similar"}, {"measurement": "p38 MAPK and SAPK/JNK activation after cytokine withdrawal", "setting": "CIS−/− BM neutrophils; GM-CSF-primed then washed CIS−/− neutrophils", "value": "prolonged activation of p38 MAPK and SAPK/JNK"}, {"measurement": "differentiation into GM-Macs", "setting": "[6]", "value": "accelerated differentiation into GM-Macs"}, {"measurement": "persistence of SOCS mRNA induction", "setting": "WT mouse BM neutrophils", "value": "only Cish mRNA levels were sustained at later time points"}, {"measurement": "A1/Bfl-1 induction", "setting": "[7]; BM neutrophils", "value": "selectively induced the pro-survival protein A1/Bfl-1"}, {"measurement": "A1/Bfl-1 level upon cytokine withdrawal", "setting": "[7]; CIS−/− neutrophils upon GM-CSF withdrawal", "value": "sustained for a longer period"}, {"measurement": "cleaved caspase-3 induction upon cytokine withdrawal", "setting": "[7]", "value": "delayed induction of cleaved caspase-3"}, {"measurement": "Mcl-1 expression", "setting": "[7]", "value": "no difference in the expression of prosurvival Mcl-1 protein"}]}, {"molecule": "IL-5: cytokine signaling through the common β chain", "values": [{"measurement": "eosinophil numbers", "setting": "[8]", "value": "greater numbers"}, {"measurement": "Cish expression in eosinophils", "setting": "eosinophils", "value": "can induce Cish expression"}]}, {"molecule": "CC/C(=C(\\c1ccccc1)c1ccc(OCCN(C)C)cc1)c1ccccc1", "note": "[tamoxifen]", "values": [{"measurement": "progression of EAE", "setting": "[9]", "value": "inhibited the progression of EAE"}]}, {"molecule": "G-CSF: recombinant G-CSF (100 ng/ml) (protein, UniProt P09919 31-207, looked up) Granulocyte …: TPLGPASSLPQSFLLKCLEQVRKIQGDGAALQEKLVSECATYKLCHPEELVLLGHSLGIPWAPLSSCPSQALQLAGCLSQLHSGLFLYQGLLQALEGISPELGPTLDTLQLDVADFATTIWQQMEELGMAPALQPTQGAMPAFASAFQRRAGGVLVASHLQSFLEVSYRVLRHLAQP", "values": [{"measurement": "cell surface GM-CSFRβ expression after stimulation", "setting": "[2]", "value": "no such difference"}, {"measurement": "cleaved caspase-3 induction upon cytokine withdrawal", "setting": "[7]", "value": "rapid induction of cleaved caspase-3"}, {"measurement": "Mcl-1 expression", "setting": "[7]", "value": "no difference in the expression of prosurvival Mcl-1 protein"}]}, {"molecule": "IL-18–binding protein: endogenous inhibitor of IL-18 (protein, UniProt O95998 31-194, looked up) Interleukin-18-binding protein: TPVSQTTTAATASVRSTKDPCPSQPPVFPAAKQCPALEVTWPEVEVPLNGTLSLSCVACSRFPNFSILYWLGNGSFIEHLPGRLWEGSTSRERGSTGTQLCKALVLEQLTPALHSTNFSCVLVDPEQVVQRHVVLAQLWAGLRATLPPTQEALPSSHSSPQQQG", "values": [{"measurement": "effect on CIA, IL-18 inhibition", "setting": "IL-18; ref Plater-Zyberk et al., 2001", "value": "alleviation of CIA"}]}]}
